Our source for the IC50 values is article PMC9071996 (RSC Advances, 2019).

Each structure is given as a SMILES string.

Assay type in all cases: cell-based
One assay deals with RPMI-8226 cells. Nature of the assay: MTS cytotoxicity assay, RPMI-8226. Conditions: Homo sapiens, RPMI-8226, 72 h, read-out: IC50 (μM) RPMI-8226. In outline: (§1)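 MTS viability assay in A549, MDA-MB-231 and RPMI-8226 human cancer cells. All compounds were first screened at 10 and 50 μM. Compounds that crossed a set viability threshold in this screen went on to IC50 determination.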
On the technique in general: Tetrazolium dyes change colour on reduction, which living cells bring about.

A further assay concerns A549 cells. Nature of the assay: MTS cytotoxicity assay, A549. The following applies: Homo sapiens, A549, 72 h, read-out: IC50 (μM) A549. In outline: as §1
In the next assay the test system is GES-1 cells. Nature of the assay: MTS cytotoxicity assay, normal GES-1 cells. The following applies: Homo sapiens, GES1, 72 h, read-out: IC50 (μM) GES-1.
A further assay has as its system MDA-MB-231 cells. Nature of the assay: MTS cytotoxicity assay, MDA-MB-231. The following applies: Homo sapiens, MDA-MB-231, 72 h, read-out: IC50 (μM) MBA-MD-231. In a few lines: as §1

Broadly, the IC50 is the point on the concentration scale where inhibition reaches its midpoint. As for `CC12CCC(c3c(-c4ccccc4F)nc(N)nc31)C2(C)C` (stereo not drawn) [Compound 3a, 4-(2-Fluorophenyl)-8,9,9-trimethyl-5,6,7,8-tetrahydro-5,8-methanoquinazolin-2-amine], the concentration for half-maximal inhibition (IC50) with RPMI-8226 cells is above 50 µM; in the assay with A549 cells it was above 50 µM; in the assay on GES-1 cells, above 50 µM; with MDA-MB-231 cells it was 32.85 ± 0.31 µM.

Regarding `CC12CCC(c3c(-c4cccc(F)c4)nc(N)nc31)C2(C)C` (stereo not drawn) [Compound 3b, 4-(3-Fluorophenyl)-8,9,9-trimethyl-5,6,7,8-tetrahydro-5,8-methanoquinazolin-2-amine], the concentration for half-maximal inhibition (IC50) is above 50 µM in the assay with RPMI-8226 cells, 24.35 ± 0.01 µM with A549 cells, above 50 µM in the assay with GES-1 cells and 28.56 ± 0.26 µM with MDA-MB-231 cells.

As for `CC12CCC(c3c(-c4ccc(F)cc4)nc(N)nc31)C2(C)C` (stereo not drawn) [Compound 3c, 4-(4-Fluorophenyl)-8,9,9-trimethyl-5,6,7,8-tetrahydro-5,8-methanoquinazolin-2-amine], the IC50 with RPMI-8226 cells is 9.3 ± 0.34 µM; in the assay with A549 cells it was 12.63 ± 0.02 µM; in the assay on GES-1 cells, above 50 µM; in the assay with MDA-MB-231 cells it was 12.59 ± 0.04 µM.

Take `CC12CCC(c3c(-c4ccccc4Cl)nc(N)nc31)C2(C)C` (stereo not drawn) [Compound 3d, 4-(2-Chlorophenyl)-8,9,9-trimethyl-5,6,7,8-tetrahydro-5,8-methanoquinazolin-2-amine]: the IC50 in the assay with RPMI-8226 cells is 11.4 ± 0.18 µM; in the assay with A549 cells it was 16.9 ± 0.5 µM; in the assay on GES-1 cells, above 50 µM; with MDA-MB-231 cells, 25.5 ± 0.39 µM.

Consider `CC12CCC(c3c(-c4cccc(Cl)c4)nc(N)nc31)C2(C)C` (stereo not drawn) [Compound 3e, 4-(3-Chlorophenyl)-8,9,9-trimethyl-5,6,7,8-tetrahydro-5,8-methanoquinazolin-2-amine], for which the concentration for half-maximal inhibition (IC50) was 10.4 ± 0.35 µM with RPMI-8226 cells, 10.63 ± 0.09 µM in the assay on A549 cells, above 50 µM in the assay with GES-1 cells and 23.3 ± 0.44 µM with MDA-MB-231 cells.

`CC12CCC(c3c(-c4ccccc4Br)nc(N)nc31)C2(C)C` (stereo not drawn) [Compound 3g, 4-(2-Bromophenyl)-8,9,9-trimethyl-5,6,7,8-tetrahydro-5,8-methanoquinazolin-2-amine]: the IC50 with RPMI-8226 cells was above 50 µM; with A549 cells, 23.32 ± 0.03 µM; in the assay on GES-1 cells, above 50 µM; with MDA-MB-231 cells it was 18.3 ± 0.26 µM.

In the case of `CC12CCC(c3c(-c4cccc(Br)c4)nc(N)nc31)C2(C)C` (stereo not drawn) [Compound 3h, 4-(3-Bromophenyl)-8,9,9-trimethyl-5,6,7,8-tetrahydro-5,8-methanoquinazolin-2-amine], the 50% inhibitory concentration (IC50) in the assay with RPMI-8226 cells, in the assay with A549 cells, in the assay with GES-1 cells and with MDA-MB-231 cells was above 50 µM throughout.

For `CC12CCC(c3c(-c4ccc(Br)cc4)nc(N)nc31)C2(C)C` (stereo not drawn) [Compound 3i, 4-(4-Bromophenyl)-8,9,9-trimethyl-5,6,7,8-tetrahydro-5,8-methanoquinazolin-2-amine], the IC50 was 18.94 ± 0.08 µM in the assay on RPMI-8226 cells, 16.45 ± 0.04 µM in the assay with A549 cells, above 50 µM in the assay on GES-1 cells and 8.66 ± 0.17 µM with MDA-MB-231 cells.

For the molecule `Cc1ccccc1-c1nc(N)nc2c1C1CCC2(C)C1(C)C` (stereo not drawn) [Compound 3j, 8,9,9-Trimethyl-4-(o-tolyl)-5,6,7,8-tetrahydro-5,8-methanoquinazolin-2-amine], the IC50 in the assay with RPMI-8226 cells is above 50 µM; with A549 cells it was 22.54 ± 0.15 µM; with GES-1 cells, above 50 µM; in the assay with MDA-MB-231 cells, 26.2 ± 0.4 µM.

As for `Cc1cccc(-c2nc(N)nc3c2C2CCC3(C)C2(C)C)c1` (stereo not drawn) [Compound 3k, 8,9,9-Trimethyl-4-(m-tolyl)-5,6,7,8-tetrahydro-5,8-methanoquinazolin-2-amine], the IC50 was above 50 µM in the assay on RPMI-8226 cells, 18 ± 0.18 µM in the assay with A549 cells, above 50 µM in the assay with GES-1 cells and 20 ± 0.09 µM in the assay with MDA-MB-231 cells.

For the molecule `Cc1ccc(-c2nc(N)nc3c2C2CCC3(C)C2(C)C)cc1` (stereo not drawn) [Compound 3l, 8,9,9-Trimethyl-4-(p-tolyl)-5,6,7,8-tetrahydro-5,8-methanoquinazolin-2-amine], the concentration for half-maximal inhibition (IC50) in the assay with RPMI-8226 cells is 13.86 ± 0.09 µM; in the assay on A549 cells it was 15.32 ± 0.09 µM; with GES-1 cells, above 50 µM; in the assay with MDA-MB-231 cells, 15.68 ± 0.14 µM.

Regarding `COc1ccccc1-c1nc(N)nc2c1C1CCC2(C)C1(C)C` (stereo not drawn) [Compound 3m, 4-(2-Methoxyphenyl)-8,9,9-trimethyl-5,6,7,8-tetrahydro-5,8-methanoquinazolin-2-amine], the half-inhibitory concentration (IC50) in the assay on RPMI-8226 cells, in the assay with A549 cells, with GES-1 cells and in the assay on MDA-MB-231 cells was above 50 µM throughout.

Regarding `COc1cccc(-c2nc(N)nc3c2C2CCC3(C)C2(C)C)c1` (stereo not drawn) [Compound 3n, 4-(3-Methoxyphenyl)-8,9,9-trimethyl-5,6,7,8-tetrahydro-5,8-methanoquinazolin-2-amine], the IC50 with RPMI-8226 cells, in the assay with A549 cells, in the assay with GES-1 cells and with MDA-MB-231 cells was above 50 µM in each case.

With `COc1ccc(-c2nc(N)nc3c2C2CCC3(C)C2(C)C)cc1` (stereo not drawn) [Compound 3o, 4-(4-Methoxyphenyl)-8,9,9-trimethyl-5,6,7,8-tetrahydro-5,8-methanoquinazolin-2-amine], the IC50 in the assay with RPMI-8226 cells, in the assay on A549 cells, in the assay on GES-1 cells and in the assay with MDA-MB-231 cells was above 50 µM each time.

With `CC12CCC(c3c(-c4ccccc4O)nc(N)nc31)C2(C)C` (stereo not drawn) [Compound 3p, 2-(2-Amino-8,9,9-trimethyl-5,6,7,8-tetrahydro-5,8-methanoquinazolin-4-yl)phenol], the IC50 in the assay on RPMI-8226 cells was above 50 µM; with A549 cells, 14 ± 0.16 µM; with GES-1 cells it was above 50 µM; in the assay with MDA-MB-231 cells it was 16.3 ± 0.26 µM.

Take `CC12CCC(c3c(-c4cccc(O)c4)nc(N)nc31)C2(C)C` (stereo not drawn) [Compound 3q, 3-(2-Amino-8,9,9-trimethyl-5,6,7,8-tetrahydro-5,8-methanoquinazolin-4-yl)phenol]: the IC50 in the assay on RPMI-8226 cells, in the assay with A549 cells, with GES-1 cells and in the assay on MDA-MB-231 cells was above 50 µM each time.

Regarding `CC12CCC(c3c(-c4ccc(O)cc4)nc(N)nc31)C2(C)C` (stereo not drawn) [Compound 3r, 4-(2-Amino-8,9,9-trimethyl-5,6,7,8-tetrahydro-5,8-methanoquinazolin-4-yl)phenol], the 50% inhibitory concentration (IC50) with RPMI-8226 cells, in the assay with A549 cells, with GES-1 cells and in the assay on MDA-MB-231 cells was above 50 µM in each case.

On to `CC12CCC(c3c(-c4ccccn4)nc(N)nc31)C2(C)C` (stereo not drawn) [Compound 3s, 8,9,9-Trimethyl-4-(pyridin-2-yl)-5,6,7,8-tetrahydro-5,8-methanoquinazolin-2-amine], for which the half-inhibitory concentration (IC50) in the assay on RPMI-8226 cells, in the assay on A549 cells, with GES-1 cells and in the assay with MDA-MB-231 cells was above 50 µM throughout.

Regarding `CC12CCC(c3c(-c4cccnc4)nc(N)nc31)C2(C)C` (stereo not drawn) [Compound 3t, 8,9,9-Trimethyl-4-(pyridin-3-yl)-5,6,7,8-tetrahydro-5,8-methanoquinazolin-2-amine], the IC50 with RPMI-8226 cells, with A549 cells, in the assay with GES-1 cells and in the assay with MDA-MB-231 cells was above 50 µM in each case.

With `CC12CCC(c3c(-c4ccncc4)nc(N)nc31)C2(C)C` (stereo not drawn) [Compound 3u, 8,9,9-Trimethyl-4-(pyridin-4-yl)-5,6,7,8-tetrahydro-5,8-methanoquinazolin-2-amine], the IC50 in the assay on RPMI-8226 cells, in the assay on A549 cells, in the assay with GES-1 cells and with MDA-MB-231 cells was above 50 µM in each case.

As to `CN(C)c1ccc(-c2nc(N)nc3c2C2CCC3(C)C2(C)C)cc1` (stereo not drawn) [Compound 3v, 4-(4-(Dimethylamino)phenyl)-8,9,9-trimethyl-5,6,7,8-tetrahydro-5,8-methanoquinazolin-2-amine], the IC50 with RPMI-8226 cells, in the assay on A549 cells, in the assay on GES-1 cells and with MDA-MB-231 cells was above 50 µM each time.

For the molecule `CC12CCC(c3c(-c4ccc([N+](=O)[O-])cc4)nc(N)nc31)C2(C)C` (stereo not drawn) [Compound 3w, 8,9,9-Trimethyl-4-(4-nitrophenyl)-5,6,7,8-tetrahydro-5,8-methanoquinazolin-2-amine], the IC50 in the assay on RPMI-8226 cells is 9.58 ± 0.11 µM; in the assay with A549 cells it was 10.84 ± 0.09 µM; with GES-1 cells, above 50 µM; in the assay with MDA-MB-231 cells, 6.21 ± 0.14 µM.

For the molecule `CC12CCC(c3c(-c4ccccc4)nc(N)nc31)C2(C)C` (stereo not drawn) [Compound 3x, 8,9,9-Trimethyl-4-phenyl-5,6,7,8-tetrahydro-5,8-methanoquinazolin-2-amine], the IC50 in the assay with RPMI-8226 cells is above 50 µM; with A549 cells it was above 50 µM; in the assay with GES-1 cells, above 50 µM; with MDA-MB-231 cells, 29.88 ± 0.16 µM.

For `COc1cc([C@@H]2c3cc4c(cc3[C@@H](O[C@@H]3O[C@@H]5CO[C@@H](C)O[C@H]5[C@H](O)[C@H]3O)[C@H]3COC(=O)[C@H]23)OCO4)cc(OC)c1O` [Etoposide, reference compound], the concentration for half-maximal inhibition (IC50) was 1.92 ± 0.17 µM in the assay on RPMI-8226 cells, 10.9 ± 0.79 µM in the assay with A549 cells, 8.89 ± 0.7 µM in the assay on GES-1 cells and 3.97 ± 0.45 µM in the assay on MDA-MB-231 cells.
